# Calls of active or inactive are those of the source. The rule behind the calls is not given here.
# Legend:
# [1] = Selectivity index, ratio of IC50 for HAF to IC50 for human HCT8 cells; type: toxicity; settings: HAF cells versus HCT8 cells, read-out: Ratio IC50
# HT-29 = test: Antiproliferative activity against human HT-29 cells after 72 hrs by SRB assay; type: functional, cell-based; settings: HT-29, 72 h
# HCT-8 = test: Antiproliferative activity against human HCT8 cells after 72 hrs by SRB assay; type: functional, cell-based; settings: HCT-8, 72 h
# [2] = Selectivity index, ratio of IC50 for HAF to IC50 for human HT-29 cells; type: toxicity; settings: HAF cells versus HT-29 cells, read-out: Ratio IC50
# HCT-116 [3] = test: Inhibition of Bmi1 protein expression in human HCT116 cells after 8 hrs by Western blot analysis; type: functional, cell-based
# [4] = Antiproliferative activity against HAF after 72 hrs by SRB assay; parameters: species or system Homo sapiens
# [5] = Selectivity index, ratio of IC50 for HAF to IC50 for human HCT116 cells; type: toxicity; settings: HAF cells versus HCT116 cells, read-out: Ratio IC50
# HCT-116 [6] = test: Antiproliferative activity against human HCT116 cells after 72 hrs by SRB assay; type: functional, cell-based; settings: HCT-116, 72 h
# HCT-116 [7] = test: Potency index, ratio of PTC-209 IC50 to compound IC50 for antiproliferative activity against human HCT116 cells; type: functional
# [8] = target: T1, Polycomb complex protein BMI-1 (Homo sapiens) (UniProt P35226); test: Inhibition of Bmi1 in human HCT116 cells assessed as reduction in H2A-K119Ub level after 8 hrs by Western blot analysis; type: cell-based
# T1 sequence (whole entry): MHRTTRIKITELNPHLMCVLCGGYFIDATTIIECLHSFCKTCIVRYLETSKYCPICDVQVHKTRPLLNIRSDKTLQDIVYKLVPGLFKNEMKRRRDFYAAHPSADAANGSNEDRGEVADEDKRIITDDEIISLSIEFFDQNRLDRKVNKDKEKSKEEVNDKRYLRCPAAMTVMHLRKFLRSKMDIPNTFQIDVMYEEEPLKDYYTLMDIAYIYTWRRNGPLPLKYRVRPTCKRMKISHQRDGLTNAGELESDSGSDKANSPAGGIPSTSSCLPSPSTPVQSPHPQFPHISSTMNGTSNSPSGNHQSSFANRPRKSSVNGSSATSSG
# Procedure, shortened: (§1)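 HCT116 cells treated with test agents at the indicated concentrations for 8 h. Bmi-1, H2A-K119 ubiquitinated H2A (ub-H2A), total H2A and Ring1b detected by Western blot.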
# HCT-116 [9] = test: Inhibition of cancer stem cell proliferation in human HCT116 cells assessed as CD133/CD44-positive cell population at 1 uM after 48 hrs by flow cytometry (reference value: 85.1 to 86.6%); type: functional; parameters: scale not given: the % may be the effect or the level left
# HCT-116 [10] = test: Antitumor activity against human HCT116 cells xenografted in nude mouse assessed as reduction in Ki67 expression in tumor at 10 mg/kg/day, ip for 18 days by IHC analysis; type: functional, organism-based
# Procedure, shortened: (§2)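 Subcutaneous HCT116 xenografts in nude mice, randomized into groups of n = 6. Dosing was daily intraperitoneal injection for 18 days with DMSO as vehicle control. Mice were then sacrificed, and excised tumors were stained by immunohistochemistry for Ki67 and Bmi-1, compared with vehicle-treated controls.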
# Mus musculus [11] = test: Decrease in Bmi1 expression in tumors of nude mouse xenografted with human HCT116 cells at 10 mg/kg/day, ip for 18 days by IHC analysis; type: functional, organism-based; procedure, shortened: as §2
# HCT-116 [12] = test: Antimigratory activity against human HCT116 cells after 24 hrs by crystal violet staining based transwell migration assay; type: functional, cell-based
# Procedure, shortened: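 HCT116 cells were tested for migration through a transwell chamber at 0.5 and 1 μM, compared against an untreated (0 μM) control. Significance was assessed versus that control.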
# HCT-116 [13] = test: Inhibition of colony formation in human HCT116 cells at 0.1 to 0.4 uM after 7 days by crystal violet staining based assay; type: functional, cell-based
# HCT-116 [14] = test: Induction of apoptosis in human HCT116 cells at 1 uM after 48 hrs by Annexin V/propidium iodide staining based flow cytometry relative to control; type: functional
# HCT-116 [15] = test: Effect on total Ring1b protein expression in human HCT116 cells at 0.5 to 4 uM after 8 hrs by Western blot analysis; type: functional, cell-based; procedure, shortened: as §1
# Mus musculus [16] = test: Toxicity in nude mouse xenografted with human HCT116 cells assessed as change in body weight at 10 mg/kg/day, ip for 18 days; type: organism-based; settings: in vivo, 432 h
# HCT-116 [17] = test: Effect on total H2A protein expression in human HCT116 cells at 0.5 to 4 uM after 8 hrs by Western blot analysis; type: functional, cell-based; procedure, shortened: as §1
# HCT-116 [18] = test: Antitumor activity against human HCT116 cells xenografted in nude mouse assessed as tumor growth inhibition at 10 mg/kg/day, ip for 18 days; type: functional, organism-based
# Procedure, shortened: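 Nude mice bearing subcutaneous HCT116 tumors, randomized four groups (n = 6 each), including a DMSO vehicle group. Dosing was intraperitoneal once daily for 18 days, then sacrifice. Removed tumors were weighed and tumor volume recorded, and body weight was followed. Significance was tested versus vehicle control.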
IC50 (HT-29) [µM],IC50 (HCT-8) [µM],IC50 (HCT-116 [6]) [µM],SMILES,selectivity ratio [1],selectivity ratio [2],IC50 [4] [µM],selectivity ratio [5],further results
4.09,5.67,4.56,COc1cc2c(cc1C(=O)Nc1ccc(OC(F)(F)F)cc1)CC[C@H]1C(C)(C)C(=O)C=C[C@]21C,3 to 3.8,3 to 3.8,17.1,3 to 3.8,inhibition (HCT-116 [3]): inactive
0.56,0.58,0.43,COc1cc2c(cc1C(=O)Nc1cccc(OC(F)(F)F)c1)CC[C@H]1C(C)(C)C(=O)C(C#N)=C[C@]21C,6.2 to 8.3,6.2 to 8.3,3.57,6.2 to 8.3,
,,0.85,COc1cc2c(cc1C(=O)Nc1ccc(C(N)=O)cc1)CC[C@H]1C(C)(C)C(=O)C(C#N)=C[C@]21C,,,,,
,,0.75,COc1cc2c(cc1C(=O)Nc1ccc(N)cc1)CC[C@H]1C(C)(C)C(=O)C(C#N)=C[C@]21C,,,,,
,,1.31,COc1cc2c(cc1C(=O)Oc1ccccc1)CC[C@H]1C(C)(C)C(=O)C(C#N)=C[C@]21C,,,,,
,,0.53,COc1cc2c(cc1C(=O)Nc1ccc(Br)cc1)CC[C@H]1C(C)(C)C(=O)C(C#N)=C[C@]21C,,,,,
,,8.54,CNC(=O)c1cc2c(cc1OC)[C@@]1(C)C=C(C#N)C(=O)C(C)(C)[C@@H]1CC2,,,,,
0.54,0.6,0.3,COc1cc2c(cc1C(=O)Nc1ccc(OC(F)(F)F)cc1)CC[C@H]1C(C)(C)C(=O)C(C#N)=C[C@]21C,5.4 to 10.7,5.4 to 10.7,3.22,5.4 to 10.7,Ratio IC50 (HCT-116 [7]): 2
,,0.82,CCOc1ccc(NC(=O)c2cc3c(cc2OC)[C@@]2(C)C=C(C#N)C(=O)C(C)(C)[C@@H]2CC3)cc1,,,,,
,,0.67,COc1cc2c(cc1C(=O)Nc1ccc(Cl)cc1)CC[C@H]1C(C)(C)C(=O)C(C#N)=C[C@]21C,,,,,
0.61,0.59,0.65,COc1cc(Br)c(Nc2nc(-c3c(C)nc4ncccn34)cs2)c(Br)c1,1.6 to 1.7,1.6 to 1.7,1.03,1.6 to 1.7,"inhibition [8]: Dose-dependent effect; Activity (HCT-116 [9]): 79.7%; Activity (HCT-116 [10]): Active; Activity (Mus musculus [11]): Active; Activity (HCT-116 [12]): Dose-dependent effect; inhibition (HCT-116 [13]): Active; inhibition (HCT-116 [3]): Dose-dependent effect; IC50 (HCT-116 [3]; HCT-116, 8 h): 0.7 µM; Activity (HCT-116 [14]): 14.74%; Activity (HCT-116 [15]): inactive; Activity (Mus musculus [16]): Non-Toxic; Activity (HCT-116 [17]): inactive; TGI (HCT-116 [18]): Active"
,,0.69,COC(=O)c1ccc(NC(=O)c2cc3c(cc2OC)[C@@]2(C)C=C(C#N)C(=O)C(C)(C)[C@@H]2CC3)cc1,,,,,
0.28,0.29,0.25,COC(=O)[C@]12CCC(C)(C)C[C@H]1[C@H]1C(=O)C=C3[C@@]4(C)C=C(C#N)C(=O)C(C)(C)[C@@H]4CC[C@@]3(C)[C@]1(C)CC2 [BARDOXOLONE METHYL],7.2 to 8.4,7.2 to 8.4,2.1,7.2 to 8.4,inhibition (HCT-116 [3]): Active
1.37,1.6,1.04,COc1cc2c(cc1C(=O)NCc1ccc(OC(F)(F)F)cc1)CC[C@H]1C(C)(C)C(=O)C(C#N)=C[C@]21C,3.2 to 5,3.2 to 5,5.19,3.2 to 5,
,,0.56,C=CCOc1ccc(NC(=O)c2cc3c(cc2OC)[C@@]2(C)C=C(C#N)C(=O)C(C)(C)[C@@H]2CC3)cc1,,,,,
,,0.76,COc1cc2c(cc1C(=O)Nc1ccccc1)CC[C@H]1C(C)(C)C(=O)C(C#N)=C[C@]21C,,,,,
,,> 50,COc1cc2c(cc1C(=O)NCC(=O)O)CC[C@H]1C(C)(C)C(=O)C(C#N)=C[C@]21C,,,,,
,,0.32,COc1cc2c(cc1C(=O)Nc1ccc(C(F)(F)F)cc1)CC[C@H]1C(C)(C)C(=O)C(C#N)=C[C@]21C,,,,,
,,2.1,COc1cc2c(cc1C(=O)Nc1ccc(C(C)=O)cc1)CC[C@H]1C(C)(C)C(=O)C(C#N)=C[C@]21C,,,,,inhibition (HCT-116 [3]): Active
,,> 50,COc1cc2c(cc1C(=O)O)CC[C@H]1C(C)(C)C(=O)C(C#N)=C[C@]21C,,,,,
,,0.57,COc1cc2c(cc1C(=O)Nc1ccc(C#N)cc1)CC[C@H]1C(C)(C)C(=O)C(C#N)=C[C@]21C,,,,,
1.62,1.31,0.9,COc1cc2c(cc1C(=O)NNc1ccc(OC(F)(F)F)cc1)CC[C@H]1C(C)(C)C(=O)C(C#N)=C[C@]21C,2.8 to 5,2.8 to 5,4.55,2.8 to 5,

SMILES,IC50 (HT-29) [µM],IC50 (HCT-8) [µM],IC50 (HCT-116 [6]) [µM],selectivity ratio [1],selectivity ratio [2],IC50 [4] [µM],selectivity ratio [5],further results
CC1(C)C(=O)C(C#N)=C[C@]2(C)c3cc(O)c(C(=O)Nc4ccc(OC(F)(F)F)cc4)cc3CC[C@@H]12,2.38,3.06,2,4.5 to 6.9,4.5 to 6.9,13.8,4.5 to 6.9,inhibition (HCT-116 [3]): inactive

# Source: ChEMBL document CHEMBL4266059, “Synthesis of Cyanoenone-Modified Diterpenoid Analogs as Novel Bmi-1-Mediated Antitumor Agents” (ACS Med Chem Lett, 2018)
